Screening data from PubChem BioAssay.
Rows were chosen to be rich in hits. Some 3.3% of all compounds tested hit in one or more screens of this group.
Rev-RRE block = inhibitors of HIV-1 Rev-RRE RNA interaction | P05866 | Rev peptide-RRE RNA binding, FRET | inhibition, % at 8 µM | 97,000 compounds, 0.79% hits | AID 704;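 active means inhibition above the screen-wide mean plus 3 SD, cut at about 35% in these data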;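 further: 0% = median DMSO wells and 100% = median Neomycin B control wells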
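Test system: Cy5-tagged RRE RNA duplex with fluorescein-tagged Rev peptide; Probe or stimulus: labelled Rev peptide; Schedule: 5 min preincubation and 15 min binding, 25 °C; Signal: FRET fluorescence readout; Evaluation: % inhibition from 671/540 nm acceptor-to-donor ratio, scaled between controls; Control set: DMSO and neomycin B.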
IL1B cytotox = HUVEC cytotoxicity counter-screen, IL-1B stimulated. AID 845. HUVEC cell count loss, Hoechst imaging. cell count reduction, % at 2 µM. 94,000 compounds, 0.41% hits;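 active means cell count reduction more than 3 SD above the screen-wide mean, cut at about 70% in these data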;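 further: normalized per plate to untreated control cells as the no-loss baseline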
Measles CPE = protection of cells from measles virus; Measles virus-infected cells, CPE protection, absorbance; protection (pct of control), % at 4 µM; 140,000 compounds, 1.5% hits; in the data active means protection mostly above about 24%, no sharp cut-off; inactive means mostly below about 26%
FAK inh = inhibitors of human focal adhesion kinase | Q05397 | biochemical FAK kinase activity assay | inhibition, %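 (tested at 7 µM)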 | 97,000 compounds, 0.84% hits | AID 727;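 further: 0% = DMSO and 100% = reference compound high control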
Target sequence (Q05397 whole entry, looked up): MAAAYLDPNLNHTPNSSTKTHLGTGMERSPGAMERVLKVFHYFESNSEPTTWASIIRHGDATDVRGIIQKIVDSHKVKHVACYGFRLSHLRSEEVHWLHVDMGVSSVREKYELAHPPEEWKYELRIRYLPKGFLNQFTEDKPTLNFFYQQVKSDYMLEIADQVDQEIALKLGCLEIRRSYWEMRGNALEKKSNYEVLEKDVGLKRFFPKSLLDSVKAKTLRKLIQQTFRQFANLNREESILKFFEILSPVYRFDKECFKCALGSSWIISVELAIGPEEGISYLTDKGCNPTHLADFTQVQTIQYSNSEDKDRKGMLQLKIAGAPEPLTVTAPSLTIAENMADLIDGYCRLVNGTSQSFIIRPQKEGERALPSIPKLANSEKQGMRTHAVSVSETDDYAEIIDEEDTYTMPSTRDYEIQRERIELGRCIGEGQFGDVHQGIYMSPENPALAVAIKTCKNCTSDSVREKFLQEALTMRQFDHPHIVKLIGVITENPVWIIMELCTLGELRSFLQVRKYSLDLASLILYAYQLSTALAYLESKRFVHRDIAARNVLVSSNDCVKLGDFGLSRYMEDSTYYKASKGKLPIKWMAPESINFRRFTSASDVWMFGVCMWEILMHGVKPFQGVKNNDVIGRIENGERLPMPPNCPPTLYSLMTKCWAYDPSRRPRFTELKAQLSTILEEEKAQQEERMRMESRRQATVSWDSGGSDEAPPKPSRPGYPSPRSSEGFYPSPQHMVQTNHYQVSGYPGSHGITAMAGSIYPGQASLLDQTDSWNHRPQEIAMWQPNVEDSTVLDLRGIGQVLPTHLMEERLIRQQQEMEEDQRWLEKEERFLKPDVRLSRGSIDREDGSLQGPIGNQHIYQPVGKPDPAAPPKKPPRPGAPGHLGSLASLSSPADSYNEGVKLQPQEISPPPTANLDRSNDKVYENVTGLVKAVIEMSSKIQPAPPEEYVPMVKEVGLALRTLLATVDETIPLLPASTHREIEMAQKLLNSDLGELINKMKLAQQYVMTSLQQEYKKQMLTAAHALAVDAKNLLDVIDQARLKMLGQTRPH
IL1B NFkB inh = blocks IL-1B driven NFkB nuclear translocation in HUVEC cells. 94,000 compounds, 0.43% hits. inhibition, % at 2 µM. HUVEC IL-1B NFkB p65 nuclear translocation imaging;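 active means inhibition above about 30% together with a positive call from visual inspection of the well image, limit read from the data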;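 further: nuclear over cytoplasmic p65 intensity ratio measured by imaging; 0% = IL-1B stimulated DMSO wells and 100% = unstimulated DMSO wells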
IL1B NFkB pot = enhances IL-1B driven NFkB nuclear translocation. AID 819. HUVEC IL-1B NFkB p65 nuclear translocation imaging. 94,000 compounds, 0.3% hits. activation, % at 2 µM;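 active means activation above 40%, about the mean plus 3 SD, also judged a hit on visual image review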;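 further: percent activation is computed from the nuclear over cytoplasmic p65 intensity ratio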
FAK inh conf = confirmation of human focal adhesion kinase (FAK) inhibitors. shares compounds with FAK inh. FAK kinase biochemical inhibition assay. inhibition, % at 7 µM. 750 compounds, 28% hits. AID 794
* marks the source's active call; other numbers are inactive results. Unless noted, no stated cut-off is given here; in the data, active means inhibition above about 19%; inactive means the rest.

`CN1CCN(CCCc2c3c(cc4c2CCC4)CCC3)CC1` gave Measles CPE 25.
`COc1ccccc1OCC(=O)NCCNC(=O)COc1ccccc1OC` gave Rev-RRE block 0, IL1B cytotox -1, Measles CPE 0, FAK inh -2, IL1B NFkB inh -3 and IL1B NFkB pot 3.
`COC(=O)C1=C(C)Nc2c(c(=O)n(C)c(=O)n2C)C1c1cccs1` (stereo not given) gave Rev-RRE block 11, IL1B cytotox 10, Measles CPE 32, FAK inh 19*, IL1B NFkB inh -5, IL1B NFkB pot 5 and FAK inh conf 5.
`O=C(/C=C/c1ccc(O)cc1)c1ccc(NC2=C(N3CCCCC3)C(=O)c3ccccc3C2=O)cc1` gave Rev-RRE block 5, Measles CPE 13, FAK inh 30* and FAK inh conf 2.
CCNc1ccc(C(=O)OCC(=O)N(Cc2ccccc2)C(C)(C)C)cc1[N+](=O)[O-] was read as Measles CPE 19.
Screening O=C(Cc1cccs1)NC1(C(=O)NC2CCCC2)CCCCC1 returned Measles CPE 9.
O=C1CC(c2ccco2)CC2=C1C=Nc1ccccc1N2 (stereo not given) was read as Rev-RRE block 4, IL1B cytotox 0, Measles CPE 17, FAK inh 22*, IL1B NFkB inh -14, IL1B NFkB pot 14 and FAK inh conf 0.
COC(=O)CSc1nc(C(C)C)nc2ccccc12 was read as Rev-RRE block 0, IL1B cytotox -3, Measles CPE 14, FAK inh 40*, IL1B NFkB inh -6, IL1B NFkB pot 6 and FAK inh conf 23*.
C=CCn1cc(/C=N\NC(=O)c2cc3c(ccc4ccccc43)o2)c2ccccc21 was read as Rev-RRE block 3, IL1B cytotox 0, Measles CPE 14, FAK inh 2, IL1B NFkB inh 0 and IL1B NFkB pot 0.
Screening CCCCc1ccc(CC2S/C(=C(\C#N)C(=O)N3CCOCC3)N(c3ccccc3)C2=O)cc1 (stereo not given) returned Rev-RRE block 17, IL1B cytotox -8, Measles CPE 12, FAK inh -2, IL1B NFkB inh -5 and IL1B NFkB pot 5.
COc1ccc2[nH]cc(C(=O)CN3CCCCC3)c2c1 was read as Rev-RRE block 11, IL1B cytotox 2, Measles CPE 1, FAK inh 3, IL1B NFkB inh 8 and IL1B NFkB pot -8.
CCCCn1c(NC(=O)c2ccccc2)c(C#N)c2nc3ccccc3nc21 was read as Rev-RRE block 50*, IL1B cytotox 7, Measles CPE 12, FAK inh 42*, IL1B NFkB inh -4, IL1B NFkB pot 4 and FAK inh conf 1.
`Clc1ccc(-c2n[nH]c3c2CCC3)cc1Cl` gave Rev-RRE block 14, Measles CPE 2, FAK inh 28* and FAK inh conf 15.
CS(=O)(=O)N1CCN(c2ccccc2NC(=O)c2ccc(Br)o2)CC1 was read as Rev-RRE block 8, IL1B cytotox 4, Measles CPE 10, FAK inh 21*, IL1B NFkB inh 3, IL1B NFkB pot -3 and FAK inh conf 3.
O=C(NCc1ccccc1)c1ccc2nc(-c3ccco3)c(-c3ccco3)nc2c1 was read as Rev-RRE block -21, IL1B cytotox 13, Measles CPE 3, FAK inh 45*, IL1B NFkB inh 8, IL1B NFkB pot -8 and FAK inh conf 4.
Screening CCOC(=O)c1sc(NC(=O)CSc2nncs2)c(C(=O)OCC)c1C returned Rev-RRE block 3, IL1B cytotox -9, Measles CPE 10, FAK inh 0, IL1B NFkB inh 7 and IL1B NFkB pot -7.
Cc1c(Cl)cccc1N=Cc1ccc([N+](=O)[O-])s1 was read as Rev-RRE block 10, IL1B cytotox -18, Measles CPE 6, FAK inh 25*, IL1B NFkB inh 12, IL1B NFkB pot -12 and FAK inh conf -1.
Screening CCCCNC(=O)c1ccc2nc(-c3ccco3)c(-c3ccco3)nc2c1 returned Measles CPE 10.
CCc1nc(SCC(=O)c2ccc3c(c2)OCCO3)c2ccccc2n1 was read as Rev-RRE block 8, IL1B cytotox -6, Measles CPE 9, FAK inh 22*, IL1B NFkB inh 3, IL1B NFkB pot -3 and FAK inh conf 8.
O=C1Nc2ccccc2S/C1=C/Nc1cccc(Cl)c1 was read as Rev-RRE block 0, IL1B cytotox -38, Measles CPE 5, FAK inh 26*, IL1B NFkB inh 0, IL1B NFkB pot 0 and FAK inh conf 6.
Screening COc1ccc(C2C(C#N)=C(N)Oc3c2sc2nc(C)cc(C)c32)cc1 (stereo not given) returned Rev-RRE block 15, IL1B cytotox -13, Measles CPE 13, FAK inh 29*, IL1B NFkB inh 3, IL1B NFkB pot -3 and FAK inh conf 10.
COC(=O)/C(C#N)=C1/SC=C(C)N1c1ccccc1 was read as Rev-RRE block 8, IL1B cytotox 32, Measles CPE 11, FAK inh 0, IL1B NFkB inh 2 and IL1B NFkB pot -2.
For COc1ccc(OC)c(NS(=O)(=O)Cc2ccccc2)c1 the results were Rev-RRE block 6, IL1B cytotox 8, Measles CPE 6, FAK inh 46*, IL1B NFkB inh -25, IL1B NFkB pot 25 and FAK inh conf 32*.
`CCn1cc(Br)c(C(=O)NC(=S)Nc2ccc(C(=O)OC)cc2)n1` gave Measles CPE 4.
Screening CC(=O)NC(CCCN1C(=O)c2ccccc2C1=O)c1nnn(C)n1 (stereo not given) returned Measles CPE 3.
For Cc1nc(NCCCn2ccnc2)c2ccccc2n1 the results were Measles CPE 4.
O=C(Nc1ccccc1)c1ccc2nc(-c3ccco3)c(-c3ccco3)nc2c1 was read as Rev-RRE block 5, IL1B cytotox -15, Measles CPE 3, FAK inh 21*, IL1B NFkB inh -10, IL1B NFkB pot 10 and FAK inh conf 2.
For Cn1cnnc1Sc1ccc(C(=O)NCCC23CC4CC(CC(C4)C2)C3)cc1[N+](=O)[O-] the results were Measles CPE 7.
`O=C1C(Nc2cccc(O)c2)=C(N2CCCCC2)C(=O)c2ccccc21` gave Rev-RRE block 16, IL1B cytotox -55, Measles CPE 24, FAK inh 27*, IL1B NFkB inh 12, IL1B NFkB pot -12 and FAK inh conf 4.
